Laboratory results as given in ChEMBL document CHEMBL3525967, “In vitro glucuronidation of the antibacterial triclocarban and its oxidative metabolites” (Drug Metab Dispos, 2012).

Columns and labels:
Liver microsome [1] = experiment: Intrinsic clearance in human liver microsomes after 30 mins by LC-ESI-MS analysis; assay type: ADME; settings: 0.5 h
How it was run: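 2'-OH-TCC at 0.2, 0.5, 1, 2, 3, 5, 10 and 50 µM incubated with liver microsomes (alamethicin, MgCl2, saccharolactone, UDPGA; 37 °C), sampled at 5, 10, 15 and 30 min. Samples ≥5 µM diluted 1:9 in ACN; LC-ESI-MS. KM and vmax fitted from rate vs concentration; intrinsic clearance derived from these; mean and SD of three.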

[2] = target: T1, UDP-glucuronosyltransferase 1A8 (Homo sapiens, UniProt Q9HAW9); experiment: Drug metabolism assessed as human UGT1A8-mediated N-glucuronide-triclocarban formation expressed in baculovirus infected insect sf9 cells incubated for 5 mins prior to UDPGA addition measured after 5 to 30 mins by LC-UV analysis; assay type: ADME
T1 sequence (Q9HAW9 whole entry): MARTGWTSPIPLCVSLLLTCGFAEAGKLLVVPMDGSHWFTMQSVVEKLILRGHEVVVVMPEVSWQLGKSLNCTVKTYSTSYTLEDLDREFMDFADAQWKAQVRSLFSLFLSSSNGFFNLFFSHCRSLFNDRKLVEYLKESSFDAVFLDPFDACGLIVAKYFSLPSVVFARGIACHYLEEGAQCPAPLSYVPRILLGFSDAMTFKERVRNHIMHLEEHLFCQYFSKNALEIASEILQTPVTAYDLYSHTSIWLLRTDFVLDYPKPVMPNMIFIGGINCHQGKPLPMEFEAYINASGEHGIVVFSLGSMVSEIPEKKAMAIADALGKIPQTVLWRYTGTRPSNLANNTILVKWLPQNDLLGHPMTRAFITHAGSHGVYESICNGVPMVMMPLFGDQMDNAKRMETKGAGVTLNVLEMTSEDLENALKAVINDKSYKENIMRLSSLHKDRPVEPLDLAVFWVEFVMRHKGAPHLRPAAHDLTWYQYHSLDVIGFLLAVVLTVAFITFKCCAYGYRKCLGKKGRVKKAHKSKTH
How it was run: (§1)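 Microsomes or UGT Supersomes (5 µg protein) were held 15 min on ice with alamethicin in 100 mM potassium phosphate pH 7.4. TCC was added at 10 µM (2% DMSO) with 10 mM MgCl2 and 10 mM saccharolactone, pre-warmed 5 min at 37 °C, then started with UDPGA. Samples at 5, 10, 15 and 30 min were quenched in ACN. Product was read by LC-UV at 265 nm; rate came from regression over time, three incubations.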

[3] = Drug metabolism in cynomolgus monkey liver microsomes assessed as N'-glucuronide-triclocarban formation incubated for 5 mins prior to UDPGA addition measured after 5 to 30 mins by LC-UV analysis; assay type: ADME, Macaca fascicularis; how it was run: as §1
[4] = Drug metabolism in microsomes (unknown origin) assessed as retention time at 10 uM by LC-UV-MS method; assay type: ADME, Microsome
How it was run: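 Retention times were measured on a C18 column (2 × 100 mm, 2.2 µm) at 300 µL/min. Solvent A was 25 mM ammonium acetate with 0.1% acetic acid; solvent B was ACN. Gradient: 30% B isocratic for 2 min, convex 30–85% B to 7.5 min, then […]. Detection was UV at 265 nm and ESI-MS in SRM mode.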

[5] = Drug metabolism in cynomolgus monkey liver microsomes assessed as N'-glucuronide-triclocarban formation incubated for 5 mins prior to UDPGA addition measured after 30 mins by LC-UV-ESI-MS/MS analysis; assay type: ADME, Macaca fascicularis; settings: 0.5 h
How it was run: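 TCC was incubated at 10 µM (2% DMSO) in 100 mM phosphate pH 7.4 with alamethicin-treated microsomes or Supersomes, 10 mM MgCl2 and 10 mM saccharolactone. After 5 min pre-incubation at 37 °C, UDPGA was added to start the reaction. Protein was raised up to 2 mg/mL. Samples were quenched in ACN with 1 µM DCC internal standard, centrifuged, and N-glucuronides detected by LC-ESI-MS/MS in SRM mode.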

[6] = target: T2, UDP-glucuronosyltransferase 1A3 (Homo sapiens, UniProt P35503); experiment: Drug metabolism assessed as human UGT1A3-mediated N'-glucuronide-triclocarban formation expressed in baculovirus infected insect sf9 cells incubated for 5 mins prior to UDPGA addition measured after 5 to 30 mins by LC-UV analysis; assay type: ADME; how it was run: as §1
T2 sequence (P35503 whole entry): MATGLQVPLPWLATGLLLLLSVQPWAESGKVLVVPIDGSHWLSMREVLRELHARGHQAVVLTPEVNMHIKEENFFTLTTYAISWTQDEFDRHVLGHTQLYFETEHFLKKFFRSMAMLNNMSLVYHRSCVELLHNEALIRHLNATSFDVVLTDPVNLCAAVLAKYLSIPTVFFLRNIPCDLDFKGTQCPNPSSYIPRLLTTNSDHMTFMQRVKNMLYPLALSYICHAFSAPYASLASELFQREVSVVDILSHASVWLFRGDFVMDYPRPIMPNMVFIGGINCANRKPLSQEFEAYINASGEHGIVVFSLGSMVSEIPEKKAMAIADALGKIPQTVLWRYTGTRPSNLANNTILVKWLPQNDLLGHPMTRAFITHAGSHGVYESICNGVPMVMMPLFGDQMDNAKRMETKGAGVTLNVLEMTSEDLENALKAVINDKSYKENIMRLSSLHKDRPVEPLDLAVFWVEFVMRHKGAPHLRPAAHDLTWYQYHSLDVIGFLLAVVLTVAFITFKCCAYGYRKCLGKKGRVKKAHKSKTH

[7] = Drug excretion in Sprague-Dawley rat urine assessed as 2'-O-glucuronide-triclocarban formation at 1 mg/kg, po by LC-MS analysis; assay type: ADME, organism-based; design: dose 1 mg/kg, route oral; settings: in vivo
Liver microsome [8] = experiment: Drug metabolism in Sprague-Dawley rat liver microsomes assessed as N-glucuronide-triclocarban formation incubated for 5 mins prior to UDPGA addition measured after 5 to 30 mins by LC-UV analysis; assay type: ADME; how it was run: as §1
[9] = target: T3, UDP-glucuronosyltransferase 1A7 (Homo sapiens, UniProt Q9HAW7); experiment: Drug metabolism assessed as human UGT1A7-mediated N'-glucuronide-triclocarban formation expressed in baculovirus infected insect sf9 cells incubated for 5 mins prior to UDPGA addition measured after 5 to 30 mins by LC-UV analysis; assay type: ADME; how it was run: as §1
T3 sequence (Q9HAW7 whole entry): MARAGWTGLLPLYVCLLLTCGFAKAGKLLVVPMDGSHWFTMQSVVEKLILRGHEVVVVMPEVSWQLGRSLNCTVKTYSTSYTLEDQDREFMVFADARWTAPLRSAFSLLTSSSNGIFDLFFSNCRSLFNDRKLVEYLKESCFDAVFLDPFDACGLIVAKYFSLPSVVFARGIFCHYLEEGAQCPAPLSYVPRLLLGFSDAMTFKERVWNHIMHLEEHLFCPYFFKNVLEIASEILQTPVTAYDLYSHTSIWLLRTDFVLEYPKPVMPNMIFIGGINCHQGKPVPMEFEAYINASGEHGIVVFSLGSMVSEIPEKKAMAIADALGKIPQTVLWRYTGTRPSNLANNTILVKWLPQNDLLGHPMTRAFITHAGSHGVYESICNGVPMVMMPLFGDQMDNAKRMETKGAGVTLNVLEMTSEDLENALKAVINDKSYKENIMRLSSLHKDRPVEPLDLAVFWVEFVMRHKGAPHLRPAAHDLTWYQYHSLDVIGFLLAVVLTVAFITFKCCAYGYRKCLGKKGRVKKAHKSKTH

## O=C(Nc1ccc(Cl)c(Cl)c1)Nc1ccc(Cl)cc1O
Liver microsome [1]
  CLH: 1740 µL/min/mg

## O=C(Nc1ccc(Cl)cc1)Nc1ccc(Cl)c(Cl)c1 [TRICLOCARBAN]
[2]
  Drug metabolism: metabolite_not_detected
[3]
  Drug metabolism: metabolite_not_detected
[4]
  Retention_time: 5.1 min
[5]
  Drug metabolism: metabolite_detected
[6]
  Drug metabolism: metabolite_not_detected
[7]
  Drug excretion: metabolite_detected
Liver microsome [8]
  Drug metabolism: metabolite_not_detected
[9]
  Drug metabolism: metabolite_not_detected
